Source: ChEMBL document CHEMBL3861959, “Synthesis and antiproliferative evaluation of novel 2-(4H-1,2,4-triazole-3-ylthio)acetamide derivatives as inducers of apoptosis in cancer cells” (Eur J Med Chem, 2016)
Converted amounts (≈) assume the structure as drawn.

Tests used:
[1] = test system: Human immunodeficiency virus 1; experiment: Antiviral activity against HIV1 3B infected in human MT4 cells assessed as protection against virus-induced cytopathic effect after 5 days MTT assay; assay type: functional, cell-based; conditions: Human immunodeficiency virus 1, 3B, MT4, 120 h
Outline: (§1)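 HIV-1 strain IIIB and HIV-2 strain ROD in MT-4 cells, MTT-based. Test compounds in serial five-fold dilutions, in triplicate wells run alongside mock-infected cells, with untreated infected and mock controls. MT-4 cells resuspended at 6 × 10^5 cells/mL. Absorbance read at 540 and 690 nm, median OD of three wells. EC50 is the 50% effective concentration.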

[2] = Antiviral activity against HIV2 ROD infected in human MT4 cells assessed as protection against virus-induced cytopathic effect after 5 days MTT assay; assay type: functional, cell-based, Human immunodeficiency virus type 2 (ISOLATE ROD); conditions: Human immunodeficiency virus 2, MT4, 120 h; outline: as §1
[3] = Cytotoxicity against human MT4 cells assessed as decrease in cell viability after 5 days by MTT assay; assay type: toxicity, cell-based
Outline: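 MT-4 cells in mock-infected wells of the anti-HIV MTT setup. Compounds in serial five-fold dilutions in triplicate, cells at 6 × 10^5 cells/mL. Absorbance at 540 and 690 nm, median OD of three wells. CC50 is the concentration that lowers OD540 of the mock-infected control by 50%.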

[4] = Selectivity index, ratio of CC50 for human MT4 cells to EC50 for HIV1 3B; assay type: toxicity, cell-based; conditions: read-out: Ratio CC50/EC50
Outline: (§2)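 HIV-1 IIIB and HIV-2 ROD tested in MT-4 cells by MTT. Serial fivefold dilutions of compound added to triplicate mock- and virus-infected wells. MT-4 cells at 6 × 10^5 cells/mL. Absorbance read at 540/690 nm; median OD of three wells used. CC50 is the concentration reducing mock-infected OD540 by 50%. […]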

[5] = Selectivity index, ratio of CC50 for human MT4 cells to EC50 for HIV2 ROD; assay type: toxicity, cell-based; conditions: read-out: Ratio CC50/EC50; outline: as §2
[6] = Cytotoxicity against human K562 cells assessed as decrease in cell proliferation after 72 hrs by XTT assay; conditions: K562, 72 h

SMILES	EC50 [1]	EC50 [2]	CC50 at 120 h [3]	selectivity ratio [4]	selectivity ratio [5]	IC50 [6]
CC(=O)Nc1ccc(OCc2nnc(SCC(=O)Nc3ccc(Cl)cc3)n2Cc2ccccc2)cc1	> 14 µg/mL	> 14 µg/mL	14 µg/mL (≈ 26.8 µM)	< 1	< 1	–
Cc1ccc(C(C)C)c(OCc2n[nH]c(=S)n2Cc2ccccc2)c1	> 13.1 µg/mL	> 13.1 µg/mL	13.1 µg/mL (≈ 37 µM)	< 1	< 1	–
CCOC(=O)c1ccc(NC(=O)CSc2nnc(COc3cc(C)ccc3C(C)C)n2Cc2ccccc2)cc1	> 19.8 µg/mL	> 19.8 µg/mL	19.8 µg/mL (≈ 35.5 µM)	< 1	< 1	–
Cc1ccnc2c1NC(=O)c1cccnc1N2C1CC1 [NEVIRAPINE]	–	> 4 µg/mL	> 4 µg/mL	> 80	< 1	–
O=C(CSc1nnc(COc2ccc3ccccc3c2)n1Cc1ccccc1)Nc1ccc([N+](=O)[O-])cc1	> 116 µg/mL	> 116 µg/mL	≥ 116 µg/mL	≤ 1	≤ 1	–
CC(=O)Nc1ccc(OCc2nnc(SCC(=O)Nc3ccc(S(N)(=O)=O)cc3)n2Cc2ccccc2)cc1	> 125 µg/mL	> 125 µg/mL	> 125 µg/mL	1	1	–
Cc1ccc(C(C)C)c(OCC(=O)NNC(=S)NCc2ccccc2)c1	> 12.6 µg/mL	> 12.6 µg/mL	12.6 µg/mL (≈ 34 µM)	< 1	< 1	–
CC(=O)Nc1ccc(OCc2nnc(SCC(=O)Nc3ccc([N+](=O)[O-])cc3)n2Cc2ccccc2)cc1	> 105 µg/mL	> 105 µg/mL	105 µg/mL (≈ 197 µM)	< 1	< 1	–
Nc1ccn([C@H]2CC[C@@H](CO)O2)c(=O)n1 [ZALCITABINE]	–	0.19 µg/mL (≈ 0.9 µM)	> 20 µg/mL	> 127	> 108	–
Cc1ccc(C(C)C)c(OCc2nnc(SCC(=O)Nc3ccc(Br)cc3)n2Cc2ccccc2)c1	> 66.7 µg/mL	> 66.7 µg/mL	66.7 µg/mL (≈ 118 µM)	< 1	< 1	–
O=c1[nH]cnc2c1ncn2[C@H]1CC[C@@H](CO)O1 [DIDANOSINE]	2.09 µg/mL (≈ 8.85 µM)	3.78 µg/mL (≈ 16 µM)	> 50 µg/mL	> 24	> 13	–
O=C(CSc1nnc(COc2ccc3ccccc3c2)n1Cc1ccccc1)Nc1ccc(Br)cc1	> 58 µg/mL	> 58 µg/mL	58 µg/mL (≈ 104 µM)	< 1	< 1	–
S=c1[nH]nc(COc2ccc3ccccc3c2)n1Cc1ccccc1	> 85.8 µg/mL	> 85.8 µg/mL	≥ 85.8 µg/mL	≤ 1	≤ 1	–
CCOC(=O)c1ccc(NC(=O)CSc2nnc(COc3ccc(NC(C)=O)cc3)n2Cc2ccccc2)cc1	> 91.1 µg/mL	> 91.1 µg/mL	91.1 µg/mL (≈ 163 µM)	< 1	< 1	–
Cc1ccc(NC(=O)c2ccc(CN3CCN(C)CC3)cc2)cc1Nc1nccc(-c2cccnc2)n1 [IMATINIB]	–	–	–	–	–	310 nM
NS(=O)(=O)c1ccc(NC(=O)CSc2nnc(COc3ccc4ccccc4c3)n2Cc2ccccc2)cc1	> 94.4 µg/mL	> 94.4 µg/mL	94.5 µg/mL (≈ 169 µM)	< 1	< 1	–
Cc1ccc(C(C)C)c(OCc2nnc(SCC(=O)Nc3ccc([N+](=O)[O-])cc3)n2Cc2ccccc2)c1	> 11.2 µg/mL	> 11.2 µg/mL	11.2 µg/mL (≈ 21 µM)	< 1	< 1	–
Cc1cn([C@H]2C[C@H](N=[N+]=[N-])[C@@H](CO)O2)c(=O)[nH]c1=O [ZIDOVUDINE]	0.0022 µg/mL (≈ 0.00823 µM)	0.00094 µg/mL (≈ 0.00352 µM)	> 25 µg/mL	> 11600	> 26700	–
O=C(CSc1nnc(COc2ccc3ccccc3c2)n1Cc1ccccc1)Nc1ccc(Cl)cc1	> 4.93 µg/mL	> 4.93 µg/mL	≥ 4.93 µg/mL	≤ 1	≤ 1	–
O=C(COc1ccc2ccccc2c1)NNC(=S)NCc1ccccc1	> 61.4 µg/mL	> 61.4 µg/mL	≥ 61.4 µg/mL	≤ 1	≤ 1	–
CC(=O)Nc1ccc(OCc2n[nH]c(=S)n2Cc2ccccc2)cc1	> 79 µg/mL	> 79 µg/mL	79 µg/mL (≈ 223 µM)	< 1	< 1	–
CC(=O)Nc1ccc(OCC(=O)NNC(=S)NCc2ccccc2)cc1	> 83.5 µg/mL	> 83.5 µg/mL	83.5 µg/mL (≈ 224 µM)	< 1	< 1	–
CCOC(=O)c1ccc(NC(=O)CSc2nnc(COc3ccc4ccccc4c3)n2Cc2ccccc2)cc1	> 90.7 µg/mL	> 90.7 µg/mL	≥ 90.7 µg/mL	≤ 1	≤ 1	–
